From ChEMBL document CHEMBL1255376, “Comparative surveillance study of telavancin activity against recently collected gram-positive clinical isolates from across the United States” (2008)
Values after ≈ are worked out from the molar mass of the structure shown.

Legend:
Enterococcus faecium [1] = experiment: Antibacterial activity against linezolid/daptomycin-nonsusceptible vancomycin-susceptible Enterococcus faecium clinical isolate by broth microdilution method; type: functional
Procedure, shortened: (§1)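 MICs by CLSI broth microdilution in frozen trays pre-loaded with serial dilutions of each agent. Quality-control strains run in parallel: E. faecalis ATCC 29212 and ATCC 51299, S. aureus ATCC 29213, S. pneumoniae ATCC 49619. Comparator susceptibility categories follow CLSI breakpoints. Methicillin resistance in staphylococci assigned from the oxacillin MIC.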

[2] = test system: Staphylococcus epidermidis; experiment: Antibacterial activity against methicillin-susceptible coagulase-negative Staphylococcus epidermidis clinical isolate by broth microdilution method; type: functional; procedure, shortened: as §1
Staphylococcus aureus [3] = experiment: Antibacterial activity against vancomycin-intermediate methicillin-resistant Staphylococcus aureus NRS1 by broth microdilution method; type: functional
Procedure, shortened: (§2)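 VISA and VRSA strains from the NARSA repository were tested separately from the surveillance isolates. MICs by CLSI broth microdilution in frozen trays with serial dilutions. Quality-control strains run in parallel. Susceptibility categories follow CLSI breakpoints, and methicillin resistance was assigned from the oxacillin MIC.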

[4] = test system: Streptococcus intermedius; experiment: Antibacterial activity against Streptococcus intermedius clinical isolate by broth microdilution method; type: functional
Procedure, shortened: (§3)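 MIC by CLSI broth microdilution in frozen microtiter trays holding serial dilutions of each agent, prepared from standard laboratory powders. E. faecalis ATCC 29212 and ATCC 51299, S. aureus ATCC 29213 and S. pneumoniae ATCC 49619 run in parallel as quality-control strains. Comparator susceptibility interpreted with CLSI breakpoints.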

Enterococcus = experiment: Antibacterial activity against vancomycin-susceptible Enterococcus; type: functional; procedure, shortened: as §3
Staphylococcus hominis = experiment: Antibacterial activity against methicillin-resistant coagulase-negative Staphylococcus hominis clinical isolate by broth microdilution method; type: functional; procedure, shortened: as §1
[5] = test system: Streptococcus constellatus; experiment: Antibacterial activity against Streptococcus constellatus clinical isolate by broth microdilution method; type: functional; procedure, shortened: as §3
Enterococcus faecalis [6] = experiment: Antibacterial activity against linezolid/daptomycin-nonsusceptible vancomycin-susceptible Enterococcus faecalis clinical isolate by broth microdilution method; type: functional; procedure, shortened: as §1
Enterococcus faecalis [7] = experiment: Antibacterial activity against vancomycin- and teichoplanin-nonsusceptible Enterococcus faecalis clinical isolate by broth microdilution method; type: functional; procedure, shortened: as §1
Staphylococcus aureus [8] = experiment: Antibacterial activity against daptomycin-nonsusceptible Staphylococcus aureus isolate 1285404 by broth microdilution method
Enterococcus faecium [9] = experiment: Antibacterial activity against linezolid/daptomycin-nonsusceptible vancomycin-resistant Enterococcus faecium clinical isolate by broth microdilution method; type: functional; procedure, shortened: as §1
Staphylococcus aureus [10] = experiment: Antibacterial activity against daptomycin-nonsusceptible Staphylococcus aureus isolate 1176127 by broth microdilution method; type: functional; procedure, shortened: as §1
Staphylococcus aureus [11] = experiment: Antibacterial activity against daptomycin-nonsusceptible Staphylococcus aureus isolate 1171063 by broth microdilution method; type: functional; procedure, shortened: as §1
Staphylococcus aureus [12] = experiment: Antibacterial activity against daptomycin-nonsusceptible Staphylococcus aureus isolate 1171055 by broth microdilution method; type: functional; procedure, shortened: as §1
Staphylococcus aureus [13] = experiment: Antibacterial activity against vancomycin-intermediate methicillin-resistant Staphylococcus aureus NRS12 by broth microdilution method; type: functional; procedure, shortened: as §2
[14] = test system: Staphylococcus haemolyticus; experiment: Antibacterial activity against methicillin-resistant coagulase-negative Staphylococcus haemolyticus clinical isolate by broth microdilution method; type: functional; procedure, shortened: as §1
Enterococcus faecium [15] = experiment: Antibacterial activity against vancomycin-susceptible Enterococcus faecium clinical isolate by broth microdilution method; type: functional; procedure, shortened: as §3
Streptococcus sp. = experiment: Antibacterial activity against Streptococcus sp. clinical isolate by broth microdilution method; type: functional
Procedure, shortened: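 MIC by CLSI broth microdilution in frozen microtiter trays holding serial dilutions of each agent, prepared from standard laboratory powders. Comparator susceptibility interpreted with CLSI breakpoints.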

Staphylococcus aureus [16] = experiment: Antibacterial activity against vancomycin-, methicillin-resistant Staphylococcus aureus VRS3 by broth microdilution method; type: functional; procedure, shortened: as §2
Staphylococcus aureus [17] = experiment: Antibacterial activity against vancomycin-intermediate methicillin-resistant Staphylococcus aureus NRS118 by broth microdilution method; type: functional; procedure, shortened: as §2
Streptococcus mitis = experiment: Antibacterial activity against Streptococcus mitis clinical isolate by broth microdilution method; type: functional; procedure, shortened: as §3
Staphylococcus aureus [18] = experiment: Antibacterial activity against vancomycin-intermediate methicillin-resistant Staphylococcus aureus NRS74 by broth microdilution method; type: functional; procedure, shortened: as §2
Staphylococcus aureus [19] = experiment: Antibacterial activity against methicillin-resistant Staphylococcus aureus; type: functional
Streptococcus pneumoniae = experiment: Antibacterial activity against penicillin susceptible Streptococcus pneumoniae clinical isolate by broth microdilution method; type: functional; procedure, shortened: as §1
Staphylococcus = experiment: Antibacterial activity against methicillin-resistant coagulase-negative unspeciated Staphylococcus clinical isolate by broth microdilution method; type: functional; procedure, shortened: as §1
Staphylococcus aureus [20] = experiment: Antibacterial activity against vancomycin-intermediate methicillin-susceptible Staphylococcus aureus NRS56 by broth microdilution method; type: functional; procedure, shortened: as §2
Staphylococcus capitis = experiment: Antibacterial activity against methicillin-susceptible coagulase-negative Staphylococcus capitis clinical isolate by broth microdilution method; type: functional; procedure, shortened: as §1

Compound | MIC50 [2] | MIC90 [2] | MIC50 [4] | MIC90 [4] | MIC50 (Staphylococcus hominis) | MIC90 (Staphylococcus hominis) | MIC50 [5] | MIC90 [5] | MIC50 (Enterococcus faecalis [7]) | MIC90 (Enterococcus faecalis [7]) | MIC50 [14] | MIC90 [14] | MIC50 (Enterococcus faecium [15]) | MIC90 (Enterococcus faecium [15]) | MIC50 (Streptococcus sp.) | MIC90 (Streptococcus sp.) | MIC (Staphylococcus aureus [16]) | MIC50 (Streptococcus mitis) | MIC90 (Streptococcus mitis) | MIC50 (Staphylococcus aureus [19]) | other results
CCCCCCCCCCNCCN[C@@]1(C)C[C@H](O[C@H]2[C@H](Oc3c4cc5cc3Oc3ccc(cc3Cl)[C@@H](O)[C@@H](NC(=O)[C@@H](CC(C)C)NC)C(=O)N[C@@H](CC(N)=O)C(=O)N[C@H]5C(=O)N[C@H]3C(=O)N[C@H](C(=O)N[C@H](C(=O)O)c5cc(O)c(CNCP(=O)(O)O)c(O)c5-c5cc3ccc5O)[C@H](O)c3ccc(c(Cl)c3)O4)O[C@H](CO)[C@@H](O)[C@@H]2O)O[C@@H](C)[C@H]1O [TELAVANCIN] | 0.25 µg/mL (≈ 0.142 µM) | 0.5 µg/mL (≈ 0.285 µM) | 0.03 µg/mL (≈ 0.0171 µM) | 0.12 µg/mL (≈ 0.0684 µM) | 0.25 µg/mL (≈ 0.142 µM) | 0.5 µg/mL (≈ 0.285 µM) | 0.03 µg/mL (≈ 0.0171 µM) | 0.12 µg/mL (≈ 0.0684 µM) | 8 µg/mL (≈ 4.56 µM) | 16 µg/mL (≈ 9.11 µM) | 0.25 µg/mL (≈ 0.142 µM) | 0.5 µg/mL (≈ 0.285 µM) | 0.12 µg/mL (≈ 0.0684 µM) | 0.25 µg/mL (≈ 0.142 µM) | 0.03 µg/mL (≈ 0.0171 µM) | 0.12 µg/mL (≈ 0.0684 µM) | 4 µg/mL (≈ 2.28 µM) | 0.03 µg/mL (≈ 0.0171 µM) | 0.12 µg/mL (≈ 0.0684 µM) | 0.14 µM (≈ 0.246 µg/mL) | MIC (Enterococcus faecium [1]): 0.06 µg/mL (≈ 0.0342 µM); MIC (Staphylococcus aureus [3]): 0.5 µg/mL (≈ 0.285 µM); MIC90 (Enterococcus): 1 µg/mL (≈ 0.57 µM); MIC (Enterococcus faecalis [6]): 1 µg/mL (≈ 0.57 µM); MIC (Staphylococcus aureus [8]): 0.25 µg/mL (≈ 0.142 µM); MIC (Enterococcus faecium [9]): 2 µg/mL (≈ 1.14 µM); MIC (Staphylococcus aureus [10]): 0.5 µg/mL (≈ 0.285 µM); MIC (Staphylococcus aureus [11]): 0.5 µg/mL (≈ 0.285 µM); MIC (Staphylococcus aureus [12]): 0.5 µg/mL (≈ 0.285 µM); MIC (Staphylococcus aureus [13]): 0.5 µg/mL (≈ 0.285 µM); MIC (Staphylococcus aureus [17]): 0.5 µg/mL (≈ 0.285 µM); MIC (Staphylococcus aureus [18]): 1 µg/mL (≈ 0.57 µM); MIC50 (Streptococcus pneumoniae): 0.015 µg/mL (≈ 0.00854 µM); MIC90 (Streptococcus pneumoniae): 0.03 µg/mL (≈ 0.0171 µM); MIC50 (Staphylococcus): 0.25 µg/mL (≈ 0.142 µM); MIC90 (Staphylococcus): 0.5 µg/mL (≈ 0.285 µM); MIC (Staphylococcus aureus [20]): 1 µg/mL (≈ 0.57 µM); MIC50 (Staphylococcus capitis): 0.25 µg/mL (≈ 0.142 µM); MIC90 (Staphylococcus capitis): 0.5 µg/mL (≈ 0.285 µM)
CN[C@H](CC(C)C)C(=O)N[C@H]1C(=O)N[C@@H](CC(N)=O)C(=O)N[C@H]2C(=O)N[C@H]3C(=O)N[C@H](C(=O)N[C@H](C(=O)O)c4cc(O)cc(O)c4-c4cc3ccc4O)[C@H](O)c3ccc(c(Cl)c3)Oc3cc2cc(c3O[C@@H]2O[C@H](CO)[C@@H](O)[C@H](O)[C@H]2O[C@H]2C[C@](C)(N)[C@H](O)[C@H](C)O2)Oc2ccc(cc2Cl)[C@H]1O [VANCOMYCIN] | 1 µg/mL (≈ 0.69 µM) | 2 µg/mL (≈ 1.38 µM) | 0.5 µg/mL (≈ 0.345 µM) | 0.5 µg/mL (≈ 0.345 µM) | 2 µg/mL (≈ 1.38 µM) | 2 µg/mL (≈ 1.38 µM) | 0.5 µg/mL (≈ 0.345 µM) | 0.5 µg/mL (≈ 0.345 µM) | 512 µg/mL (≈ 353 µM) | > 512 µg/mL | 2 µg/mL (≈ 1.38 µM) | 2 µg/mL (≈ 1.38 µM) | ≤ 0.5 µg/mL | 1 µg/mL (≈ 0.69 µM) | 0.5 µg/mL (≈ 0.345 µM) | 0.5 µg/mL (≈ 0.345 µM) | > 32 µg/mL | 0.5 µg/mL (≈ 0.345 µM) | 0.5 µg/mL (≈ 0.345 µM) | 0.69 µM (≈ 1 µg/mL) | MIC (Enterococcus faecium [15]): ≤ 0.5 µg/mL; MIC50 (Streptococcus pneumoniae): 0.25 µg/mL (≈ 0.173 µM); MIC90 (Streptococcus pneumoniae): 0.5 µg/mL (≈ 0.345 µM); MIC50 (Staphylococcus): 2 µg/mL (≈ 1.38 µM); MIC90 (Staphylococcus): 2 µg/mL (≈ 1.38 µM); MIC50 (Staphylococcus capitis): 1 µg/mL (≈ 0.69 µM); MIC90 (Staphylococcus capitis): 2 µg/mL (≈ 1.38 µM)
